In brackets after ≈: the same amount, converted by molar mass.
What was measured:
[1] = target: T1, Dihydrofolate reductase (Bos taurus, UniProt P00376); test: Inhibition of bovine liver DHFR preincubated for 2 mins followed by addition of FH2 as substrate and NADPH
T1 sequence (P00376 whole entry): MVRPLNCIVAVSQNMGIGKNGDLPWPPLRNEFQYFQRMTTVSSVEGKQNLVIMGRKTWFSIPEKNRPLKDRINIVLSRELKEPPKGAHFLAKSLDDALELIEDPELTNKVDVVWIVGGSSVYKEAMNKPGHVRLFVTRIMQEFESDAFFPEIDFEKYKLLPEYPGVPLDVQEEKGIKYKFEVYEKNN

[2] = tested on: Candida albicans; test: Antimicrobial activity against Candida albicans IFO 0583 at 200 ug/disc measured after 48 hrs by agar disc-diffusion method; type: functional; details: IFO 0583, 48 h, read-out: DIZ
[3] = tested on: Escherichia coli; test: Antimicrobial activity against Escherichia coli IFO 3301 at 200 ug/disc measured after 24 hrs by agar disc-diffusion method; type: functional; details: IFO 3301, 24 h, read-out: DIZ
[4] = tested on: Staphylococcus aureus; test: Antimicrobial activity against Staphylococcus aureus IFO 3060 at 200 ug/disc measured after 24 hrs by agar disc-diffusion method; type: functional; details: IFO 3060, 24 h, read-out: DIZ
[5] = tested on: Pseudomonas aeruginosa; test: Antimicrobial activity against Pseudomonas aeruginosa IFO 3448 at 200 ug/disc measured after 24 hrs by agar disc-diffusion method; type: functional; details: IFO 3448, 24 h, read-out: DIZ
[6] = tested on: Bacillus subtilis; test: Antimicrobial activity against Bacillus subtilis IFO 3007 at 200 ug/disc measured after 24 hrs by agar disc-diffusion method; type: functional; details: IFO 3007, 24 h, read-out: DIZ
[7] = tested on: Bacillus subtilis; test: Antimicrobial activity against Bacillus subtilis IFO 3007 measured after 24 hrs by microdilution method; type: functional
[8] = tested on: Pseudomonas aeruginosa; test: Antimicrobial activity against Pseudomonas aeruginosa IFO 3448 measured after 24 hrs by microdilution method; type: functional
[9] = tested on: Staphylococcus aureus; test: Antimicrobial activity against Staphylococcus aureus IFO 3060 measured after 24 hrs by microdilution method; type: functional
[10] = tested on: Escherichia coli; test: microbe, parasite or virus in culture; details: IFO 3301, 24 h
[11] = Growth inhibition of human prostate cancer cells after 48 hrs by SRB assay; type: functional; details: Cancer cell lines
Summary of the method: (§1)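 Follow-up NCI panel testing over a 5-log dose range for each cell line. GI50, TGI and LC50 were monitored, with 5-fluorouracil run as the positive control. Values are grouped by tumour subpanel.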

[12] = Growth inhibition of human ovarian cancer cells after 48 hrs by SRB assay; type: functional; details: Cancer cell lines; summary of the method: as §1
[13] = Growth inhibition of human melanoma cells after 48 hrs by SRB assay; type: functional; details: Melanoma cell; summary of the method: as §1
[14] = Growth inhibition of human renal cancer cells after 48 hrs by SRB assay; type: functional; details: Cancer cell lines; summary of the method: as §1
[15] = Growth inhibition of human breast cancer cells after 48 hrs by SRB assay; type: functional; details: Cancer cell lines; summary of the method: as §1
[16] = Growth inhibition of human CNS cancer cells after 48 hrs by SRB assay; type: functional; details: Cancer cell lines
Summary of the method: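 Five-log dose range against NCI tumor cell lines, monitoring GI50, TGI and LC50 for each cell line; MG-MID values derived across the panel; 5-fluorouracil positive control.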

[17] = Growth inhibition of human leukemia cells after 48 hrs by SRB assay; type: functional; details: Leukemia cell; summary of the method: as §1
[18] = Growth inhibition of human colon cancer cells after 48 hrs by SRB assay; type: functional; details: Cancer cell lines; summary of the method: as §1
[19] = Growth inhibition of human non-small cell lung cancer cells after 48 hrs by SRB assay; type: functional; details: Cancer cell lines; summary of the method: as §1

COc1cc(CSc2nc3ccc(C)cc3c(=O)n2-c2ccc(C)cc2)cc(OC)c1OC
IC50 [1]: 1500 nM

COc1ccc(CSc2nc3cc(OC)c(OC)cc3c(=O)n2-c2ccccc2OC)cc1
IC50 [1]: 600 nM

Clc1ccccc1C(c1ccccc1)(c1ccccc1)n1ccnc1 [CLOTRIMAZOLE]
zone of inhibition at 200 µg/disc [2]: 21 mm

COc1ccc(CSc2nc3ccc(Cl)cc3c(=O)n2-c2ccccc2)cc1
zone of inhibition at 200 µg/disc [3]: 8 mm
IC50 [1]: 20 nM
zone of inhibition at 200 µg/disc [4]: 14 mm
zone of inhibition at 200 µg/disc [2]: 8 mm
zone of inhibition at 200 µg/disc [5]: 8 mm
zone of inhibition at 200 µg/disc [6]: 16 mm

COc1ccc(CSc2nc3ccc(Cl)cc3c(=O)n2-c2ccc(C)cc2)cc1
IC50 [1]: 4000 nM

COc1cc(CSc2nc3ccc(Cl)cc3c(=O)n2-c2ccc(Cl)cc2)cc(OC)c1OC
IC50 [1]: 2000 nM

COc1ccc(CSc2nc3ccc(Cl)cc3c(=O)n2-c2ccc(OC)cc2)cc1
IC50 [1]: 100 nM

COc1ccc(CSc2nc3ccc(Cl)cc3c(=O)n2-c2ccc(Cl)cc2)cc1
IC50 [1]: 3000 nM

COc1ccc(CSc2nc3ccc(C)cc3c(=O)n2-c2ccc(C)cc2)cc1
IC50 [1]: 1000 nM

COc1ccccc1-n1c(SCc2cc(OC)c(OC)c(OC)c2)nc2ccc(C)cc2c1=O
IC50 [1]: 1000 nM

COc1ccc(CSc2nc3ccc(C)cc3c(=O)n2-c2ccc(OC)cc2)cc1
IC50 [1]: 1200 nM

GENTAMICIN
MIC [7]: 2 µg/mL
MIC [8]: 1 µg/mL
MIC [9]: 2 µg/mL

O=C(O)c1cn(C2CC2)c2cc(N3CCNCC3)c(F)cc2c1=O [CIPROFLOXACIN]
zone of inhibition at 200 µg/disc [3]: 38 mm
zone of inhibition at 200 µg/disc [4]: 32 mm
MIC ([7]; IFO 3007, 24 h): 0.5 µg/mL (≈ 1.51 µM)
zone of inhibition at 200 µg/disc [5]: 36 mm
zone of inhibition at 200 µg/disc [6]: 35 mm
MIC ([8]; IFO 3448, 24 h): 1 µg/mL (≈ 3.02 µM)
MIC ([9]; IFO 3060, 24 h): 0.5 µg/mL (≈ 1.51 µM)

COc1cc(CSc2nc3ccc(Cl)cc3c(=O)n2-c2ccc(C)cc2)cc(OC)c1OC
IC50 [1]: 3000 nM

COc1ccc(CSc2nc3ccc(Cl)cc3c(=O)n2-c2ccc(OC)cc2OC)cc1
zone of inhibition at 200 µg/disc [3]: 8 mm
IC50 [1]: 1000 nM
zone of inhibition at 200 µg/disc [4]: 15 mm
zone of inhibition at 200 µg/disc [2]: 8 mm
MIC ([7]; IFO 3007, 24 h): 4 µg/mL (≈ 8.53 µM)
zone of inhibition at 200 µg/disc [5]: 8 mm
zone of inhibition at 200 µg/disc [6]: 18 mm
MIC ([9]; IFO 3060, 24 h): 8 µg/mL (≈ 17.1 µM)

COc1cc2nc(SCc3cc(OC)c(OC)c(OC)c3)n(-c3ccc(Cl)cc3)c(=O)c2cc1OC
zone of inhibition at 200 µg/disc [3]: 18 mm
IC50 [1]: 900 nM
MIC [10]: 8 µg/mL (≈ 15.1 µM)
zone of inhibition at 200 µg/disc [4]: 22 mm
zone of inhibition at 200 µg/disc [2]: 8 mm
MIC ([7]; IFO 3007, 24 h): 2 µg/mL (≈ 3.78 µM)
zone of inhibition at 200 µg/disc [5]: 12 mm
zone of inhibition at 200 µg/disc [6]: 26 mm
MIC ([9]; IFO 3060, 24 h): 4 µg/mL (≈ 7.56 µM)

COc1ccc(CSc2nc3cc(OC)c(OC)cc3c(=O)n2Cc2ccccc2)cc1
IC50 [1]: 800 nM

COc1ccc(CSc2nc3cc(OC)c(OC)cc3c(=O)n2-c2ccccc2)cc1
zone of inhibition at 200 µg/disc [3]: 14 mm
IC50 [1]: 4000 nM
MIC [10]: 8 µg/mL (≈ 18.4 µM)
zone of inhibition at 200 µg/disc [4]: 24 mm
zone of inhibition at 200 µg/disc [2]: 12 mm
MIC ([7]; IFO 3007, 24 h): 2 µg/mL (≈ 4.6 µM)
zone of inhibition at 200 µg/disc [5]: 8 mm
zone of inhibition at 200 µg/disc [6]: 26 mm
MIC ([9]; IFO 3060, 24 h): 2 µg/mL (≈ 4.6 µM)

COc1ccc(CSc2nc3ccc(C)cc3c(=O)n2-c2ccccc2)cc1
zone of inhibition at 200 µg/disc [3]: 16 mm
IC50 [1]: 100 nM
MIC [10]: 8 µg/mL (≈ 20.6 µM)
zone of inhibition at 200 µg/disc [4]: 18 mm
zone of inhibition at 200 µg/disc [2]: 8 mm
MIC ([7]; IFO 3007, 24 h): 2 µg/mL (≈ 5.15 µM)
zone of inhibition at 200 µg/disc [5]: 12 mm
zone of inhibition at 200 µg/disc [6]: 22 mm
MIC ([9]; IFO 3060, 24 h): 4 µg/mL (≈ 10.3 µM)

COc1ccc(CSc2nc3cc(OC)c(OC)cc3c(=O)n2-c2ccc(C)cc2)cc1
IC50 [1]: 2000 nM

COc1ccc(CSc2nc3ccc(C)cc3c(=O)n2Cc2ccccc2)cc1
IC50 [1]: 10 nM

COc1ccc(-n2c(SCc3cc(OC)c(OC)c(OC)c3)nc3cc(OC)c(OC)cc3c2=O)cc1
IC50 [1]: 1200 nM

COc1ccc(CSc2nc3ccc(C)cc3c(=O)n2-c2ccc(Cl)cc2)cc1
IC50 [1]: 100 nM

COc1ccc(CSc2nc3ccc(Cl)cc3c(=O)n2Cc2ccccc2)cc1
IC50 [1]: 1100 nM

COc1ccc(CSc2nc3cc(OC)c(OC)cc3c(=O)n2-c2ccc(Cl)cc2)cc1
zone of inhibition at 200 µg/disc [3]: 15 mm
IC50 [1]: 6000 nM
MIC [10]: 8 µg/mL (≈ 17.1 µM)
zone of inhibition at 200 µg/disc [4]: 20 mm
zone of inhibition at 200 µg/disc [2]: 8 mm
MIC ([7]; IFO 3007, 24 h): 4 µg/mL (≈ 8.53 µM)
zone of inhibition at 200 µg/disc [5]: 8 mm
zone of inhibition at 200 µg/disc [6]: 18 mm
MIC ([9]; IFO 3060, 24 h): 4 µg/mL (≈ 8.53 µM)

O=c1[nH]cc(F)c(=O)[nH]1 [FLUOROURACIL]
GI50 [11]: 22700 nM
TGI [11]: > 100000 nM
GI50 [12]: 61400 nM
TGI [12]: > 100000 nM
GI50 [13]: 70600 nM
TGI [13]: > 100000 nM
GI50 [14]: 45600 nM
TGI [14]: > 100000 nM
GI50 [15]: 76400 nM
TGI [15]: > 100000 nM
TGI [16]: > 100000 nM
TGI [17]: > 100000 nM
CC50 ([17]; read-out: LC50 (the source's name)): > 100000 nM
GI50 [18]: 8400 nM
TGI [18]: > 100000 nM
GI50 [19]: > 100000 nM
TGI [19]: > 100000 nM

COc1cc2nc(SCc3cc(OC)c(OC)c(OC)c3)n(-c3ccc(C)cc3)c(=O)c2cc1OC
IC50 [1]: 1200 nM

COc1cc(CSc2nc3ccc(C)cc3c(=O)n2-c2ccc(Cl)cc2)cc(OC)c1OC
IC50 [1]: 900 nM

COc1ccc(CSc2nc3ccc(C)cc3c(=O)n2-c2ccc(OC)cc2OC)cc1
IC50 [1]: 700 nM

COc1ccc(CSc2nc3cc(OC)c(OC)cc3c(=O)n2-c2ccc(OC)cc2)cc1
IC50 [1]: 800 nM

COc1ccc(-n2c(SCc3cc(OC)c(OC)c(OC)c3)nc3cc(OC)c(OC)cc3c2=O)c(OC)c1
IC50 [1]: 3000 nM

COc1ccc(-n2c(SCc3cc(OC)c(OC)c(OC)c3)nc3ccc(Cl)cc3c2=O)c(OC)c1
IC50 [1]: 4000 nM

COc1ccc(CSc2nc3ccc(C)cc3c(=O)n2-c2ccccc2OC)cc1
IC50 [1]: 900 nM

COc1cc2nc(SCc3cc(OC)c(OC)c(OC)c3)n(-c3ccccc3)c(=O)c2cc1OC
zone of inhibition at 200 µg/disc [3]: 18 mm
IC50 [1]: 900 nM
MIC [10]: 8 µg/mL (≈ 16.2 µM)
zone of inhibition at 200 µg/disc [4]: 15 mm
zone of inhibition at 200 µg/disc [2]: 8 mm
MIC ([7]; IFO 3007, 24 h): 8 µg/mL (≈ 16.2 µM)
zone of inhibition at 200 µg/disc [5]: 16 mm
zone of inhibition at 200 µg/disc [6]: 19 mm
MIC ([8]; IFO 3448, 24 h): 8 µg/mL (≈ 16.2 µM)
MIC ([9]; IFO 3060, 24 h): 8 µg/mL (≈ 16.2 µM)

COc1ccc(CSc2nc3ccc(Cl)cc3c(=O)n2-c2ccccc2OC)cc1
IC50 [1]: 800 nM
